# From PubChem BioAssay
# Rows were chosen to be rich in hits. Some 2.9% of all compounds tested hit in one or more screens of this group.
# RBBP9 inh: inhibitors of human serine hydrolase RBBP9; O75884; recombinant RBBP9, FP-Rh probe fluorescence polarization; inhibition, % at 7.94 µM; 0.2% of 220,000 active;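 active = inhibition above the campaign mean of all tested compounds plus 3 SD, cut at about 14% in these data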;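 note: plate controls were DMSO wells with RBBP9 for no effect and wells lacking RBBP9 protein for full effect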
#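 Test system – recombinant human RBBP9 · Input – RBBP9 2.5 µM in dispensing solution, pre-mixing · Medium – Tris buffer pH 8.0, NaCl, Pluronic · Schedule – preincubation 30 min plus labeling 45 min at 25 °C · Measured by – fluorescence polarization · Measure – % inhibition · Controls – DMSO and no-protein wells · Replicates – one well per compound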
# PfM18AAP inh: blocks P. falciparum M18 aspartyl aminopeptidase | recombinant PfM18AAP, H-Glu-NHMec fluorogenic cleavage | 1.2% of 290,000 active | inhibition, % at 7.35 µM;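 active = inhibition above the campaign mean inhibition over all tested compounds plus 3 SD, cut at about 28% in these data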;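 note: 0% = plate median of test compound wells and 100% = 2 mM ZnCl2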
# Runt-SMMHC FRET: blocks binding of human RUNX1 Runt domain to CBFb-SMMHC | Q01196+Q13951 | Cerulean-Runt/Venus-CBFb-SMMHC FRET ratio 530/480, 1 h | inhibition, % at 20 µM | 0.74% of 220,000 active;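 active = mean inhibition across duplicate retests at 20 µM reaching about 50%, limit read from the data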;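 note: 0% = DMSO wells and 100% = wells with excess untagged CBFb-SMMHC; inhibitors lower the FRET ratio by blocking Runt binding to CBFb-SMMHC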
# RanGTP-Impb inh: inhibitors of RanGTP-importin-beta interaction, primary screen, biochemical, FRET, CFP-Ran, YFP-importin-beta, homogeneous | cell-free CFP-Ran/YFP-importin-beta FRET ratio | inhibition, % (test concentration not listed) | 1.1% of 300,000 active;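 active = more than half of the replicate wells show a fall in the fluorescence ratio signal beyond about 16%, limit read from the data, passing the limit was not always enough; inconclusive = exactly half of the replicate wells pass the set limit; inactive = fewer than half of replicates pass the limit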;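 note: 0% = DMSO wells and 100% = Ran loaded with GDP instead of GTP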
# Runt-CBFb FRET: blocks binding of human RUNX1 Runt domain to CBFb | 0.46% of 220,000 active | Cerulean-Runt/Venus-CBFb FRET ratio 530/480, 1 h | Q01196+Q13951 | inhibition, % at 20 µM;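 active = inhibition over about 50% at 20 µM in the single-dose screen, limit read from the data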;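 note: 0% = DMSO wells and 100% = excess unlabeled CBFb competitor control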
#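 Assay system: Cerulean-Runt domain fusion protein, energy donor; Signal: fluorescence energy transfer, 422 nm excitation, 530/480 nm emission; Timing: 1 h compound exposure, room temperature; Control set: unlabeled CBFb; Medium: Tris buffer pH 7.5 with salts and BSA; Compound: single test concentration of 20 µM, 1% DMSO final; Probe or stimulus: Venus-CBFb 100 nM.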
# Hck Nef HTS: blocks Nef-activated human Hck kinase. P08631. inhibition, % at 20 µM. Recombinant Hck-YEEI plus Nef, Z-Lyte FRET kinase assay. 0.68% of 220,000 active. AID 463187;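 active = Hck-Nef kinase inhibition above about 50%, limit read from the data; inactive = inhibition below that limit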;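 note: 0% = DMSO with Hck plus Nef and 100% = Hck alone without Nef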
# Target sequence (P08631 whole entry, looked up): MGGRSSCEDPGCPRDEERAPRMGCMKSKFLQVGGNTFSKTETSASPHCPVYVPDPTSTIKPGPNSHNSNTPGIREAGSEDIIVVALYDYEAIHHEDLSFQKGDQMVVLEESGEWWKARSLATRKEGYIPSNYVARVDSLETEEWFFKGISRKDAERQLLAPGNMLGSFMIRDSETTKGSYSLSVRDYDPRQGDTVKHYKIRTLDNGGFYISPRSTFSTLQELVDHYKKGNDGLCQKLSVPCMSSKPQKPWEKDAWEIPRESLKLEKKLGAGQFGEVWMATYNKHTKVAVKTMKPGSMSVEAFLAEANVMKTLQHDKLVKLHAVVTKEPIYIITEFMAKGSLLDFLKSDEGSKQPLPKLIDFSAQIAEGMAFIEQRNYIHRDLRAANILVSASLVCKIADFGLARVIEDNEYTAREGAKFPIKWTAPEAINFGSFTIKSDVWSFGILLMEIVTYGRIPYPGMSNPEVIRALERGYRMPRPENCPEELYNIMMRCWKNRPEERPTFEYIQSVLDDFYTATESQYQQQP
# An asterisk follows results filed as active; ? = inconclusive; / = not tested or not shown.
SMILES,RBBP9 inh,PfM18AAP inh,Runt-SMMHC FRET,RanGTP-Impb inh,Runt-CBFb FRET,Hck Nef HTS
CCN(CC)c1ccc2c(Cl)c(Br)c(=O)oc2c1,-13,-13,-14,43*,12,11
COc1ccc(C(=O)NCCNc2nc3c(C)cccc3cc2C#N)cc1OC,/,22,/,40*,/,/
COc1ccccc1-c1c(C)nn2c(N)c(-c3ccccc3)cnc12,/,2,/,-1,/,/
Cc1nc2ncccn2c1-c1csc(Nc2ccccc2)n1,-3,18,-4,-2,3,-2
Cc1cccn2c(=O)c3cc(S(=O)(=O)c4ccccc4)c(=N)n(Cc4ccc(F)cc4)c3nc12,/,3,/,-2,/,/
Cc1c(C(=O)Nc2ccc(S(=O)(=O)N3CCOCC3)cc2)cccc1[N+](=O)[O-],/,-5,/,-1,/,/
CCOC(=O)C1(Cc2ccccc2C)CCCN(S(=O)(=O)CC)C1 (stereo unspecified),/,0,/,3,/,/
Cc1cc(C)c2c3c(oc2n1)C(=O)N(c1cccc(Cl)c1)CC(=O)N3,-1,-13,-4,-1,2,16
Cc1ccc(SCCNS(=O)(=O)c2ccc3c(c2)OCCO3)cc1,-5,-4,-3,3,-4,1
Cc1ccc(C(=O)NNc2cc(=O)n(C)c(=O)n2C)cc1C,-12,10,49,28*,20,6
CCOC(=O)/C(C#N)=C/c1c(N2CCN(c3ccccc3)CC2)nc2c(C)cccn2c1=O,/,1,/,-5,/,/
CN1CCN(c2nc3ccccn3c(=O)c2/C=C(\C#N)S(=O)(=O)c2ccccc2)CC1,1,2,5,72*,2,9
Cc1ccccc1Nc1cc2ccccc2c(=O)[nH]1,0,1,-32,17*,-3,0
O=C(CSc1nc2ncc(Cl)cc2[nH]1)NCC(=O)Nc1ccc(F)c(F)c1F,-11,-13,-1,7,-1,61*
COC(=O)C1=CNC=C(C(=O)OC)C1c1ccccc1Cl,-6,-1,146*,/,72*,66*
CCCCn1nc(NC(=O)CC(C)C)c2cc3cc(OC)ccc3nc21,/,-4,/,84*,/,/
COc1ccc(-c2csc(Nc3ncccc3C)n2)cc1OC,-3,1,3,0,3,0
CCOC(=O)C1=C(C)NC(=O)NC1c1cc(Br)c(O)c(OC)c1 (stereo unspecified),-18,8,0,-1,6,0
CN(C)CCN1C(=O)C(O)=C(C(=O)c2cc3ccccc3o2)C1c1ccccn1 (stereo unspecified),4,-10,-10,25*,0,0
CN1/C(=C\C(=O)Nc2ccc(F)cc2)C(C)(C)c2ccccc21,0,3,-6,0,-2,0
CCNc1c(N)c(=O)oc2ccccc12,-6,-12,2,-1,0,1
Cn1c(=O)nc2n(Cc3ccccc3)c3cccc(Cl)c3cc-2c1=O,-11,4,60*,64*,95*,3
CCN(CC)c1ccc2cc(C(=O)NNC(=O)c3ccc(S(=O)(=O)N4CCCCC4)cc3)c(=O)oc2c1,-1,2,63*,119*,66*,1
CCc1ccc(-c2cc(C(F)(F)F)n3nc(C(=O)Nc4cnn(Cc5ccc(C)cc5)c4)cc3n2)s1,-9,0,-4,39*,-50,6
Nc1cccc2c1C(=O)N(C(=O)/C=C/c1cccc(Br)c1)C2=O,6,-12,84*,34*,-49,-60
SMILES,RBBP9 inh,PfM18AAP inh,Runt-SMMHC FRET,RanGTP-Impb inh,Runt-CBFb FRET,Hck Nef HTS
Cc1[nH]c2ccccc2c1CCCO,-8,3,84,18*,9,-18
Cc1ccc(C(=O)N(C)CC(=O)Nc2cccc(F)c2)cc1S(=O)(=O)N1CCCCC1,/,/,/,-3,/,/
CN(C)CCN(C)Cc1c2ccccc2c(CN(C)CCN(C)C)c2ccccc12,/,29*,/,-43,/,/
COc1ccc(CNc2ncc(-c3cccc([N+](=O)[O-])c3)n2C)c(OC)c1OC,/,8,/,6,/,/
CC(=O)c1sc2nc(C)cc(C)c2c1N,3,-9,78*,9,28,20
Cc1nc([N+](=O)[O-])c(C(=O)OCc2ccccc2C#N)n1C,-6,-11,1,4,2,20
CCN(CC)c1nc2ccccc2nc1C(C#N)C(=O)NCCCOC (stereo unspecified),1,-20,61*,/,67*,5
CC(=O)Nc1cccc(NC(=O)c2cc(-c3cccnc3)nc3ccc(Br)cc23)c1,-10,2,-12,4,0,2
Cc1ccc(NC(=O)Nc2nc(-c3ccc(C)s3)cs2)cc1,5,28*,4,2,2,1
Cc1ccc(N=C(NOC(=O)c2ccccc2)c2nonc2N)c(C)c1,-14,6,5,0,-2,-3
O=C(NNc1ccccc1[N+](=O)[O-])NC1CCCCC1,0,16,-1,1,-2,22
COc1ccccc1C(=O)NNC(=S)NC(=O)c1cccs1,/,13,/,5,/,/
CCN(Cc1ccccc1)C(=O)c1c(-c2ccccc2Cl)noc1C,/,1,/,0,/,/
COc1ccc(N2C3=C(C(=O)CC(C)(C)C3)C(c3cnn(C)c3)C3=C2CC(C)(C)CC3=O)cc1,-5,-8,82*,57*,107*,55*
O=C(NCCO)c1ccc2nc(-c3ccco3)c(-c3ccco3)nc2c1,-1,21,-18,3,6,-4
CCNC(=S)/N=C(/Nc1ccccc1)Nc1nc(C)cc(C)n1,-8,30*,7,?,-3,17
CCOC(=O)/C(C#N)=C/c1c(N2CCN(C)CC2)nc2ccccn2c1=O,/,-4,/,101*,/,/
C=C(C)CSc1cc(C)c(C#N)c2nc3ccccc3n12,4,-20,37,56*,12,8
O=C(NC1CCCCCC1)c1ccc2nc3cc(Cl)ccc3c(=O)n2c1,-4,-2,0,12,7,26
Oc1ccc(N=C/C=C/c2ccc(Br)cc2)cc1-c1nc2ccccc2s1,-7,-5,36,38*,34,3
O=C(COc1ccc(S(=O)(=O)NC2CCCCC2)cc1)NC1CC1,/,-14,/,4,/,/
CCn1nc(NC(=O)c2ccco2)c2cc3cc(C)ccc3nc21,1,-1,84*,54*,39,-10
